Screens deposited in PubChem BioAssay by Johns Hopkins Ion Channel Center.
Most compounds without a hit are left out; they make up all but 3.5% or so of the library.
RGS4 block: RGS4 inhibitors, primary screen, cell-based, HEK293 M3R inducible RGS4, calcium flux; Regulator of G-protein signaling 4 (Homo sapiens), P49798; Fluo-4 calcium flux; active compounds read high; triggered by carbachol at its EC20; B-score at 10 µM; actives 0.45% (n = 310,000);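 active = B-score, a plate-corrected calcium signal, over three deviations above library mean, with baseline fluorescence within five deviations of library mean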;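 also: RGS4 expression induced by doxycycline in cells with stable M3 receptor; B-score is computed from the integrated fluorescence ratio over baseline after carbachol; higher B-score means a larger calcium signal and so more RGS4 inhibition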
RGS4 act: RGS4 potentiators or activators, primary screen, cell-based, HEK293 M3R inducible RGS4, calcium flux; carbachol calcium flux Fluo4; active compounds read low; B-score at 10 µM; actives 0.92% (n = 310,000); AID 463111, 2010;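 active = B-score of the integrated calcium signal more than 4 SD below the library mean, with starting fluorescence not abnormally high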;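 also: negative B-score means reduced calcium response which marks RGS4 activation or potentiation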
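System: HEK293 FlpIn-TREx cells, stable M3R, doxycycline-inducible RGS4. Timing: overnight RGS4 induction, 30 min dye load 37 °C, 20 min compound RT. Also added: carbachol, ECmax concentration. Measured by: Fluo4 fluorescence kinetic imaging of calcium. Evaluation: integrated calcium ratio converted to B score.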
MrgX1 antagonist: antagonists of human MrgX1 receptor, primary screen, HEK293 cells, Fluo-4 calcium flux; Mas-related G-protein coupled receptor member X1 (Homo sapiens), Q96LB2; BAM8-22 antagonism; active compounds read low; B-score at 10 µM; actives 1.3% (n = 310,000);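 active = calcium-response B-score plate-corrected more than 3 library SD below zero, starting fluorescence within 5 deviations, no agonist response on first addition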;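 also: peak minus trough fluorescence over baseline after final BAM8-22 challenge near maximal dose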
Target sequence (Q96LB2 whole entry, looked up): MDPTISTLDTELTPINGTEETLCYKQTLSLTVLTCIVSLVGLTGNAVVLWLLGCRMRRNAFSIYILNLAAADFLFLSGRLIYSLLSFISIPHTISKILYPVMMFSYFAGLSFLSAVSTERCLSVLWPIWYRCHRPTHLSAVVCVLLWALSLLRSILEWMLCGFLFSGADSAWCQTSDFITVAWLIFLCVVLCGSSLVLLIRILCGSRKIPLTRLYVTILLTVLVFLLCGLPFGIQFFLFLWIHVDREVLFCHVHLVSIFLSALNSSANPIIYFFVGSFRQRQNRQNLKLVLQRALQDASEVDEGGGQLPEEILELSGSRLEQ
MrgX1 ag: agonists of human MrgX1 receptor, primary screen, HEK293 cells, Fluo-4 calcium flux. Mas-related G-protein coupled receptor member X1 (Homo sapiens), Q96LB2. Fluo-4 calcium fluorescence, agonist mode; active compounds read high. B-score at 10 µM. actives 0.44% (n = 310,000). AID 588627, 2011;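 active = calcium response B-score plate-corrected fluorescence ratio at least 3 library SD, with starting fluorescence B-score inside 5 SD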
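Test system: HEK293 cells stably expressing human MrgX1 receptor; Input: fifteen thousand cells per well; Dosing: compound delivered in addition one of three; Schedule: overnight seeding, then 1 h dark dye loading; Technique: Fluo-4 NW calcium fluorescence; Measure: B-scored fluorescence response ratio; Controls: positive and negative controls per plate.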
MrgX1 PAM: positive allosteric modulators of MrgX1, primary screen, HEK293 cells, Fluo-4 calcium flux; Mas-related G-protein coupled receptor member X1 (Homo sapiens), Q96LB2; FDSS; active compounds read high; B-score at 10 µM; actives 0.63% (n = 310,000);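 active = plate-corrected calcium response at least 3 library SD above typical, normal starting fluorescence, not activating the receptor alone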;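 also: compound read alongside a low EC10 to EC30 dose of BAM8-22 agonist; peak minus trough fluorescence over baseline measured at the second addition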
RGS4 block valid: enhanced carbachol calcium response, M3R/RGS4 cells, RGS4 inhibitor project, cell-based, validation screen, HEK293 M3R/RGS4, calcium flux; shares compounds with RGS4 block; carbachol calcium Fluo-4 fluorescence; carbachol added at its EC20; 0 = buffer wells, 100 = carbachol control; calcium response, % at 10 µM; actives 65% (n = 1,700); AID 492999, 2010;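 active = duplicate-averaged calcium response above the buffer-only control mean plus 5 SD of those controls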;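 also: integrated fluorescence ratio F max minus min over baseline F0; higher response in RGS4-induced cells means RGS4 inhibition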
RGS4 uninduced: carbachol calcium response in non-induced M3R cells, confirmation, counter-screen for RGS4 inhibitor project, cell-based, HEK293 M3R | activity (percent), % at 10 µM | AID 493000, 2010 | carbachol calcium Fluo-4; submaximal (EC20) carbachol stimulus; buffer wells 0%, carbachol control wells 100% | actives 20% (n = 1,900) | shares compounds with RGS4 block; call rule not given here;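 also: RGS4 induction absent so cells express M3R without RGS4; higher means more calcium signal and flags a non-specific hit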
RGS4 inh ctr2: second counter-screen for RGS4 inhibitors: non-induced cells without carbachol. shares compounds with RGS4 block. HEK293 M3R/RGS4 non-induced, Fluo-4 calcium, no carbachol; normalised: buffer wells 0%, carbachol wells 100%. calcium response (agonist-mode artifact), % at 10 µM. actives 22% (n = 1,900). AID 493001;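 active = duplicate-averaged calcium rise in uninduced cells above buffer wells' mean plus 5 SD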
Active calls of the source: *.

For Cn1cc(C(=O)Cc2ccccc2)c2ccccc21 the results were RGS4 block inactive, RGS4 act inactive, MrgX1 antagonist inactive, MrgX1 ag inactive and MrgX1 PAM inactive.
`Cc1ccc(N2C(=O)NC(=O)/C(=C\C=C\c3ccco3)C2=O)cc1` gave RGS4 block inactive, RGS4 act inactive, MrgX1 antagonist inactive, MrgX1 ag inactive, MrgX1 PAM inactive, RGS4 uninduced inactive and RGS4 inh ctr2 12%*.
CN(C)C(=O)Oc1noc2cc(Cl)ccc12 was read as RGS4 block inactive, RGS4 act inactive, MrgX1 antagonist inactive, MrgX1 ag inactive and MrgX1 PAM inactive.
`O=C1NC(=O)N(c2ccc3c(c2)OCO3)C(=O)/C1=C/c1cccs1` gave RGS4 block 13*, RGS4 act inactive, MrgX1 antagonist inactive, MrgX1 ag inactive, MrgX1 PAM inactive, RGS4 block valid 18%*, RGS4 uninduced 34%* and RGS4 inh ctr2 inactive.
O=c1oc2ccccc2c(O)c1C(c1ccc([N+](=O)[O-])cc1)c1c(O)c2ccccc2oc1=O was read as RGS4 block 4.9*, RGS4 act inactive, RGS4 block valid 30%*, RGS4 uninduced inactive and RGS4 inh ctr2 inactive.
FC(F)(F)c1ccccc1CNCCc1c[nH]c2ccccc12 was read as RGS4 block inactive, RGS4 act inactive, MrgX1 antagonist inactive, MrgX1 ag inactive and MrgX1 PAM inactive.
Screening Cc1cccc(N2C(=O)NC(=O)/C(=C\C=C\c3ccco3)C2=O)c1 returned RGS4 block 17*, RGS4 act inactive, MrgX1 antagonist inactive, MrgX1 ag 57*, MrgX1 PAM inactive, RGS4 block valid 49%*, RGS4 uninduced 64%* and RGS4 inh ctr2 88%*.
C/C=C1/C[C@@H](C)[C@](O)(CO)C(=O)OCC2=CCN3CC[C@@H](OC1=O)[C@@H]23 was read as MrgX1 antagonist inactive, MrgX1 ag inactive and MrgX1 PAM inactive.
For Cc1cc(OCC(=O)O)c2c3c(c(=O)oc2c1)CCCC3 the results were RGS4 block inactive, RGS4 act inactive, MrgX1 antagonist inactive, MrgX1 ag inactive and MrgX1 PAM inactive.
Cc1nc2sccc2c(=O)n1-c1ccccc1Cl was read as RGS4 block inactive, RGS4 act inactive, MrgX1 antagonist inactive, MrgX1 ag inactive and MrgX1 PAM inactive.
CC1CCC(NC(=O)CNC(=S)N2CC3CC(C2)c2cccc(=O)n2C3)CC1 (stereo unspecified) was read as RGS4 block inactive, RGS4 act inactive, MrgX1 antagonist inactive, MrgX1 ag inactive and MrgX1 PAM inactive.
O=C(N/N=C/c1c(O)n(Cc2ccccc2)c(=O)[nH]c1=O)c1ccncc1 was read as RGS4 block inactive, RGS4 act inactive, MrgX1 antagonist inactive, MrgX1 ag inactive, MrgX1 PAM inactive, RGS4 uninduced 34%* and RGS4 inh ctr2 inactive.
